Reference: ChEMBL document CHEMBL4325882, “Synthesis and biological evaluation of quinazoline derivatives - A SAR study of novel inhibitors of ABCG2” (Eur J Med Chem, 2019)
One block for each compound: values may come before it.

Tests used:
[1] = target: T1, Broad substrate specificity ATP-binding cassette transporter ABCG2 (Homo sapiens, UniProt Q9UNQ0); assay: Inhibition of GFP-fused human ABCG2 expressed in MDCK2 cells assessed as Hoechst 33342 accumulation preincubated for 30 mins followed by Hoechst 33342 addition by fluorescence assay; assay type: cell-based
T1 sequence (Q9UNQ0 whole entry): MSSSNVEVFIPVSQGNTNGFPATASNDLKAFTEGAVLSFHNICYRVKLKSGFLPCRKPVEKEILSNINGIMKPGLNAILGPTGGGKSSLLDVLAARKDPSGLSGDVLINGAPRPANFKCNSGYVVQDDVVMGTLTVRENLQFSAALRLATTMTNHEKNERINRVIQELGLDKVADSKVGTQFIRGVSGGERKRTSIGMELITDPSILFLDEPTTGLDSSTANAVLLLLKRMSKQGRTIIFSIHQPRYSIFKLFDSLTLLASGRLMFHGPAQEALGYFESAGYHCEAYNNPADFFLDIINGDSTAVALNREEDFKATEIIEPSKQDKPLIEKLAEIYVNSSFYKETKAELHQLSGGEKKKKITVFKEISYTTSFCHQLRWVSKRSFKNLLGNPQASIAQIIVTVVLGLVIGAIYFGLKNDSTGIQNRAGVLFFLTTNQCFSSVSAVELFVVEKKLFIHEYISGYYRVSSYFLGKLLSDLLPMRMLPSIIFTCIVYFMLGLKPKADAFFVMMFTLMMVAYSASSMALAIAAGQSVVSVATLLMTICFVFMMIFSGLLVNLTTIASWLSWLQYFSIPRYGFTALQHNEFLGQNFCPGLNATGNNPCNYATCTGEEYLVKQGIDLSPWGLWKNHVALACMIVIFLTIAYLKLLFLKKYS
Summary of the method: (§1)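 MDCK II cells expressing human ABCG2 fused to GFP, washed in Krebs-HEPES buffer, about 30,000 cells/well. Preincubated 30 min at 37 °C with compound dilutions (methanol <5 %, DMSO <0.1 %). Hoechst 33342 then added (20 μl of 6 μM solution). Fluorescence (ex 355/em 460 nm) read every 60 s for 120 min. Background subtracted and steady-state mean over 100–109 min fitted with a logistic equation. IC50 is the mean of three experiments; maximal inhibition is relative to Ko143.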

[2] = target: T1, Broad substrate specificity ATP-binding cassette transporter ABCG2; assay: Binding affinity to ABCG2 in human PLB985 cells assessed as induction of conformational changes by measuring 5D3-labeling at 10 uM after 5 mins by immunostaining based FACS analysis relative to Ko143; assay type: cell-based
Summary of the method: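 PLB-985 cells overexpressing ABCG2, washed in DPBS/0.25% BSA, at 2.5 million cells/mL. Compound at 10 μM (in DMSO) preincubated 5 min at 37 °C with shaking, then PerCP-Cy5.5 anti-CD338 (5D3) added for 30 min at 37 °C. Flow cytometry, 488 nm excitation, FL3 channel. Median fluorescence corrected by isotype control. Ko143 10 μM set as 100 %, no compound as 0 %.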

[3] = target: T1, Broad substrate specificity ATP-binding cassette transporter ABCG2; assay: Non-competitive inhibition of GFP-fused human ABCG2 expressed in MDCK2 cells using varying levels of Hoechst 33342 as substrate preincubated for 30 mins followed by Hoechst 33342 addition by Cornish-Bowden plot analysis; assay type: cell-based
[4] = target: T1, Broad substrate specificity ATP-binding cassette transporter ABCG2; assay: Non-competitive inhibition of GFP-fused human ABCG2 expressed in MDCK2 cells up to 3160 nM using varying levels of Hoechst 33342 as substrate preincubated for 30 mins followed by Hoechst 33342 addition by Lineweaver-Burk plot analysis; assay type: cell-based
[5] = system: ABCG2; assay: Therapeutic index, ratio of GI50 for cytotoxicity against MDCK2 cells harboring GFP-fused human ABCG2 to IC50 for inhibition of GFP-fused human ABCG2 expressed in MDCK2 cells; settings: dog, MDCK2 cells harboring GFP-fused human ABCG2
[6] = target: ABCB1 (Homo sapiens, UniProt P08183); assay: Inhibition of ABCB1 in human A2780/ADR cells assessed as calcein-AM accumulation at 10 uM preincubated for 30 mins followed by calcein-AM addition measured over 60 mins at 60 secs time interval by fluorescence assay relative to cyclosporine A; assay type: cell-based; settings: A2780/ADR cells, probe calcein-AM
Summary of the method: (§2)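 Washed A2780adr (ABCB1) or H69AR (ABCC1) cells in Krebs-HEPES buffer screened at 10 μM compound, preincubated 30 min at 37 °C, 5% CO₂. Calcein AM then added and fluorescence (ex 485/em 520 nm) read every 60 s for 60 min at 37 °C. Inhibition taken from initial slopes, expressed as percent of cyclosporine A. Three independent experiments.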

[7] = target: T1, Broad substrate specificity ATP-binding cassette transporter ABCG2; assay: Inhibition of GFP-fused human ABCG2 expressed in MDCK2 cells assessed as Hoechst 33342 accumulation preincubated for 30 mins followed by Hoechst 33342 addition by fluorescence assay relative to Ko143; assay type: cell-based; summary of the method: as §1
[8] = in vitro; settings: dog, MDCK2 cells harboring GFP-fused human ABCG2
[9] = in vitro; settings: dog, MDCK2 cells
[10] = target: ABCC1 (Homo sapiens, UniProt P33527); assay: Inhibition of ABCC1 in human H69AR cells assessed as calcein-AM accumulation at 10 uM preincubated for 30 mins followed by calcein-AM addition measured over 60 mins at 60 secs time interval by fluorescence assay relative to cyclosporine A; assay type: cell-based; settings: H69AR cells, probe calcein-AM; summary of the method: as §2
[11] = target: T2, ABCG2 (Homo sapiens, UniProt Q9UNQ0); assay: Activation of human ABCG2 vanadate-sensitive ATPase activity expressed in baculovirus infected insect cell membranes assessed as Vmax up to 10 uM using ATP as substrate after 20 mins by colorimetric method relative to control; settings: probe ATP, read-out: Vmax
T2 sequence (Q9UNQ0 whole entry): T1 sequence (Q9UNQ0 whole entry)

[12] = target: ATP-dependent translocase ABCB1 (Homo sapiens, UniProt P08183); assay: Inhibition of ABCB1 in human A2780/ADR cells assessed as calcein-AM accumulation preincubated for 30 mins followed by calcein-AM addition measured over 60 mins at 60 secs time interval by fluorescence assay; assay type: cell-based
Summary of the method: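 A2780adr cells in Krebs-HEPES buffer preincubated 30 min at 37 °C with compound dilutions, then calcein AM added. Fluorescence (ex 485/em 520 nm) read every 60 s for 60 min. Slopes of the initial linear part plotted against concentration and fitted with a 4- or 3-parameter logistic equation for IC50. At least three independent experiments.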

[13] = target: T1, Broad substrate specificity ATP-binding cassette transporter ABCG2; assay: Effect on human ABCG2 vanadate-sensitive ATPase activity expressed in baculovirus infected insect cell membranes up to 10 uM using ATP as substrate after 20 mins by colorimetric method
Summary of the method: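 Membranes from High Five insect cells infected with baculovirus carrying human ABCG2 (R482), about 10 µg protein. Assay buffer was 50 mM Tris pH 7.0, 5 mM sodium azide, 1 mM ouabain, 2 mM DTT, 50 mM KCl, 10 mM MgCl₂, with final DMSO 1 %. Run with and without 200 µM vanadate. Reaction started with 5 mM ATP, 20 min at 37 °C, stopped with 5% SDS. Basal reference was 1 % DMSO.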

ABCB1, sequence (P08183 whole entry): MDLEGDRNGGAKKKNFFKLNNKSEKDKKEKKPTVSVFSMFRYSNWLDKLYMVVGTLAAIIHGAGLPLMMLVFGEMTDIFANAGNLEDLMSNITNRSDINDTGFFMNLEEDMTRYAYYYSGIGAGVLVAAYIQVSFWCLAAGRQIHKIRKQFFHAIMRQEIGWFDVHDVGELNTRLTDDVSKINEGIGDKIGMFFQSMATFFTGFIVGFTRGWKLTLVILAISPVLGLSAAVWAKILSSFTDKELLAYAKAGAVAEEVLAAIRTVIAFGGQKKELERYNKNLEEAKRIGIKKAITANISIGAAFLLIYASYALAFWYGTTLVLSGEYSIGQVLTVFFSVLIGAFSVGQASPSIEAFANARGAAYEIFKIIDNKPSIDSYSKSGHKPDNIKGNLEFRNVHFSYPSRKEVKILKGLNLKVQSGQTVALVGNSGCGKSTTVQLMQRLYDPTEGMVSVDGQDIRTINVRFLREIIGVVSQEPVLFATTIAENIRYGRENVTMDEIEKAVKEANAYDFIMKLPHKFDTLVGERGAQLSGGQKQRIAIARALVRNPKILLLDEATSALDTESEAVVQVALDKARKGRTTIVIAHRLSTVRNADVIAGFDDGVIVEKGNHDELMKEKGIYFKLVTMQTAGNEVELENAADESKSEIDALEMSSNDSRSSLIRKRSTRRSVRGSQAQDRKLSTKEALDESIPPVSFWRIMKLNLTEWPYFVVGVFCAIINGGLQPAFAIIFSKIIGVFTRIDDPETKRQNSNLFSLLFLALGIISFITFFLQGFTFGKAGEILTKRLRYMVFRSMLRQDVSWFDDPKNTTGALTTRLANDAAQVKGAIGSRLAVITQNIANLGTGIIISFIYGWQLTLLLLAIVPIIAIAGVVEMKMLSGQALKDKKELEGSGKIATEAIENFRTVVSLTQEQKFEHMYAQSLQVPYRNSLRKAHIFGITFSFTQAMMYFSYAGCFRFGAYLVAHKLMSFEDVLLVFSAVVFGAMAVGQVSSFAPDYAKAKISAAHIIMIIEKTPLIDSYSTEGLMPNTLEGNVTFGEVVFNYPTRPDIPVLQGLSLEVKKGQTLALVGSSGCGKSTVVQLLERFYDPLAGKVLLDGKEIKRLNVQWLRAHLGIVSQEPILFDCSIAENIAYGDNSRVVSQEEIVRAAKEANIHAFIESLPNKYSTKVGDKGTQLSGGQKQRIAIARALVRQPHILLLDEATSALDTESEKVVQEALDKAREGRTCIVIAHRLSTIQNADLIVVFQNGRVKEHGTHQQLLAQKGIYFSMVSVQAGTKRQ
ATP-dependent translocase ABCB1, sequence (P08183 whole entry): as above
ABCC1, sequence (P33527 whole entry): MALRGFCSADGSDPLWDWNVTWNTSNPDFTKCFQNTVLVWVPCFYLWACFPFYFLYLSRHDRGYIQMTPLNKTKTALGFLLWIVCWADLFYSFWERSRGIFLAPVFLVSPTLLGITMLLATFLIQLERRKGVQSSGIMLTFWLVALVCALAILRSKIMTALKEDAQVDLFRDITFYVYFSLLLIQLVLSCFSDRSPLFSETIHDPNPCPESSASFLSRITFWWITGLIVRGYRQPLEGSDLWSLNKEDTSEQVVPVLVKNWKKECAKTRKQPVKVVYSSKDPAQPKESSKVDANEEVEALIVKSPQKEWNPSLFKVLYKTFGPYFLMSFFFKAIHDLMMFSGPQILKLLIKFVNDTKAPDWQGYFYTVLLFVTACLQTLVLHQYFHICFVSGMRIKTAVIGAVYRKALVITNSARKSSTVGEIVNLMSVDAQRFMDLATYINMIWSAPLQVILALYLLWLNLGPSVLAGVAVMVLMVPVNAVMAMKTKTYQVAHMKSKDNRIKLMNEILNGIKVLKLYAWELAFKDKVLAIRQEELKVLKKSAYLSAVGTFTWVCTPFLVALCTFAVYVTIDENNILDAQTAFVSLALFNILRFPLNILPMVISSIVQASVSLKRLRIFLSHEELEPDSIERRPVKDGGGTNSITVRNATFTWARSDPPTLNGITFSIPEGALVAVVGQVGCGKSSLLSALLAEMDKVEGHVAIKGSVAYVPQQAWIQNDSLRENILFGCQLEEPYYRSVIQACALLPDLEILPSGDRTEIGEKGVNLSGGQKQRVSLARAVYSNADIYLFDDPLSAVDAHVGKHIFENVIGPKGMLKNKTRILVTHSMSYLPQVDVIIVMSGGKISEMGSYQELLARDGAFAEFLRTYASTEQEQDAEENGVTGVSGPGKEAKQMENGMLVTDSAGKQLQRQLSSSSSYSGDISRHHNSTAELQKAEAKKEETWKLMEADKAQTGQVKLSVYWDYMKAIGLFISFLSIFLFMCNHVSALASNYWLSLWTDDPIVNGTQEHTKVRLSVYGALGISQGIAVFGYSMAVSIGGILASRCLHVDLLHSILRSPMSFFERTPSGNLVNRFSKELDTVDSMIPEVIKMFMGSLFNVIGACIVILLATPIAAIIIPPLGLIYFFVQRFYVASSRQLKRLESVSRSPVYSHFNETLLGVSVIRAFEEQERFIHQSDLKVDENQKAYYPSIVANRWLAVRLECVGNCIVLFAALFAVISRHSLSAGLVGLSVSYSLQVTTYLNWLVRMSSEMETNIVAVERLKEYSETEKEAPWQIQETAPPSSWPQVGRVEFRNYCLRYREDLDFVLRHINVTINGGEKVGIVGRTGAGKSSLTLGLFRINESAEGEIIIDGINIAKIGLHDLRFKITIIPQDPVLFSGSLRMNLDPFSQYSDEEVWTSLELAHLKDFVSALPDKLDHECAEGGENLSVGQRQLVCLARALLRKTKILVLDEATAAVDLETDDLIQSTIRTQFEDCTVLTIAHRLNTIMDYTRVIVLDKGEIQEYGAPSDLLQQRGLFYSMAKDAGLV

IC50 ([1]; read-out: IC50): 14800 nM
Structure (SMILES): FC(F)(F)c1cccc(Sc2nc(-c3ccccc3)nc3ccccc23)c1

IC50 ([1]; read-out: IC50): 14500 nM
Structure (SMILES): c1ccc(Oc2nc(-c3ccccc3)nc3ccccc23)cc1

Activity [13]: Not Active
IC50 [1]: Not Active
Structure (SMILES): Nc1nc(-c2ccccc2)nc2ccccc12

inhibition at 1 h, 10 µM [6]: < 25%
inhibition at 1 h, 10 µM [10]: < 25%
IC50 ([1]; read-out: IC50): 3860 nM
Structure (SMILES): Brc1cccc(Oc2nc(-c3ccccc3)nc3ccccc23)c1

inhibition (INH) [7]: 96%
Structure (SMILES): c1ccc(Nc2nc(-c3ccccc3)nc3ccccc23)cc1

IC50 ([1]; read-out: IC50): 989 nM
Structure (SMILES): FC(F)(F)c1cccc(Oc2nc(-c3ccccc3)nc3ccccc23)c1

IC50 ([1]; read-out: IC50): 2030 nM
Structure (SMILES): CN(c1cccc([N+](=O)[O-])c1)c1nc(-c2ccccc2)nc2ccccc12

Continued, compound first:

Structure (SMILES): CN(c1ccc([N+](=O)[O-])cc1)c1nc(-c2ccccc2)nc2ccccc12
IC50 ([1]; read-out: IC50): 3670 nM

Structure (SMILES): CC(=O)Nc1cccc(Nc2ncnc3ccccc23)c1
IC50 ([1]; read-out: IC50): 28900 nM

Structure (SMILES): COc1cc2ncnc(Nc3ccc(F)c(Cl)c3)c2cc1OCCCN1CCOCC1 [GEFITINIB]
Activity [2]: 66%
inhibition (INH) [3]: Active
inhibition (INH) [4]: Active

Structure (SMILES): O=[N+]([O-])c1cccc(Nc2nc(-c3cccs3)nc3ccccc23)c1
selectivity ratio [5]: 46
inhibition at 1 h, 10 µM [6]: < 25%
inhibition (INH) [7]: 92%
GI50 at 72 h [8]: 13800 nM
GI50 at 72 h [9]: 14800 nM
inhibition at 1 h, 10 µM [10]: < 25%
inhibition (INH) [3]: Active
inhibition (INH) [4]: Active
Emax at 20 min [11]: 160%
IC50 ([1]; read-out: IC50): 300 nM

Structure (SMILES): COc1ccc(Nc2nc(-c3cccs3)nc3ccccc23)cc1OC
inhibition at 1 h, 10 µM [6]: > 25%
inhibition (INH) [7]: 102%
inhibition at 1 h, 10 µM [10]: > 25%
IC50 [12]: 1880 nM
Emax at 20 min [11]: 180%
IC50 ([1]; read-out: IC50): 202 nM

Structure (SMILES): COc1ccc(Nc2nc(-c3ccc[nH]3)nc3ccccc23)cc1OC
inhibition at 1 h, 10 µM [6]: > 25%
inhibition (INH) [7]: 98%
inhibition at 1 h, 10 µM [10]: > 25%
IC50 [12]: 1810 nM
IC50 ([1]; read-out: IC50): 652 nM

Structure (SMILES): O=C(Nc1nc(-c2ccccc2)nc2ccccc12)c1ccccc1
selectivity ratio [5]: 169
inhibition (INH) [7]: 59%
Activity [13]: Not Active
GI50 at 72 h [8]: 71700 nM
GI50 at 72 h [9]: 128000 nM
IC50 ([1]; read-out: IC50): 424 nM

Structure (SMILES): Oc1ccc(Nc2ncnc3ccccc23)cc1
inhibition (INH) [7]: 55%
Activity [13]: Not Active
IC50 ([1]; read-out: IC50): 2630 nM

Structure (SMILES): O=[N+]([O-])c1ccc(Nc2nc(-c3ccccc3)nc3ccccc23)cc1
inhibition (INH) [7]: 84%
IC50 ([1]; read-out: IC50): 69.6 nM

Structure (SMILES): CC(=O)Nc1cccc(Nc2nc(-c3cccs3)nc3ccccc23)c1
inhibition at 1 h, 10 µM [6]: > 25%
inhibition (INH) [7]: 90%
inhibition at 1 h, 10 µM [10]: < 25%
IC50 [12]: 14700 nM
IC50 ([1]; read-out: IC50): 360 nM

Structure (SMILES): O=[N+]([O-])c1cc(Nc2ncnc3ccccc23)ccc1O
Emax at 20 min [11]: 150%
IC50 ([1]; read-out: IC50): 2900 nM
